What was measured:
[1] = molecular target: T1, Serine/threonine-protein kinase Sgk1 (Homo sapiens) (UniProt O00141); test: Inhibition of SGK1 assessed as residual activity at 10 uM by Cherenkov counting relative to control in presence of 20 uM ATP
T1 sequence (whole entry): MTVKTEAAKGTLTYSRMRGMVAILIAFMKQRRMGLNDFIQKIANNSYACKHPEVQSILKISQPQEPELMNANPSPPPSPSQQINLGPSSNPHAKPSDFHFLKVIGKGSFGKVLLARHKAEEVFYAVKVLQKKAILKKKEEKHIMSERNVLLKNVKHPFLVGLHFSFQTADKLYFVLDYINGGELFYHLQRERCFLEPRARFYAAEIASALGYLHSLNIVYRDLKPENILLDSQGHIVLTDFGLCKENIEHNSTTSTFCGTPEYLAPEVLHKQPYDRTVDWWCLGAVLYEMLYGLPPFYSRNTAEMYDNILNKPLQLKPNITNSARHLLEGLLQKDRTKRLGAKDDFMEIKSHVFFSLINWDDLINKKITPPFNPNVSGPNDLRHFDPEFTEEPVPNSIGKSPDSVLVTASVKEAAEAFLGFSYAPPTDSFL
Outline: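 Single-concentration profiling at 10 μM in a 78-kinase panel. Kinase activity is expressed as a percentage of control assays run without compound.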

[2] = molecular target: T2, Serine/threonine-protein kinase D1 (Homo sapiens) (UniProt Q15139); test: Inhibition of PKD1 assessed as residual activity at 0.1 uM by Cherenkov counting relative to control in presence of 50 uM ATP
T2 sequence (whole entry): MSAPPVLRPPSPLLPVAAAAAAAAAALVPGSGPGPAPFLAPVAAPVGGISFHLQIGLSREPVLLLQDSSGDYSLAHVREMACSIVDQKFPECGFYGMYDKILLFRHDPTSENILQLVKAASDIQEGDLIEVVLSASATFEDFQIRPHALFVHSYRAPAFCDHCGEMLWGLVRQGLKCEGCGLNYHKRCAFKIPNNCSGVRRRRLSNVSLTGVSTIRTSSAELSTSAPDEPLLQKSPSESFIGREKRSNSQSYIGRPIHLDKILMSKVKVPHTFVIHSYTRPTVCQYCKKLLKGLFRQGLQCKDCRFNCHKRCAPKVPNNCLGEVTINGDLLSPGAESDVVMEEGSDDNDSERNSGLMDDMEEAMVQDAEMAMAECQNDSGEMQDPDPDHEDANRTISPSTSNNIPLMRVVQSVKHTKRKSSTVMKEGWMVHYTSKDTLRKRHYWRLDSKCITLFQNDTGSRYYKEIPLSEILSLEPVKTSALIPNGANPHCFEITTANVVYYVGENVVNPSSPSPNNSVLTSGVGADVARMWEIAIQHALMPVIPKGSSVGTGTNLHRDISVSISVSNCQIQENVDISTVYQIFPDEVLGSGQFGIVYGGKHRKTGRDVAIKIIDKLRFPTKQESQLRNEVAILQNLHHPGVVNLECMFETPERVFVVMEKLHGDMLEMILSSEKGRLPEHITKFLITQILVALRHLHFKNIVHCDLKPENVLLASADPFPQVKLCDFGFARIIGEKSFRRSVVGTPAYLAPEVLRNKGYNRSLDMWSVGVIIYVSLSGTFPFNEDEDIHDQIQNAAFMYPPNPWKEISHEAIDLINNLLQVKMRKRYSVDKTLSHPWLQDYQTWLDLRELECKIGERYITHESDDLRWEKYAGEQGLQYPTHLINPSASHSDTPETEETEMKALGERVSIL
Outline: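 Single-concentration screen at 0.1 μM in a 76-kinase panel. ATP for each kinase was set near its Km for ATP. Residual activity is given as a percentage of control assays without compound, mean of n = 3 ± SD.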

[3] = molecular target: T3, Serine/threonine-protein kinase BRSK2 (Homo sapiens) (UniProt Q8IWQ3); test: Inhibition of BRSK2 assessed as residual activity at 0.1 uM by Cherenkov counting relative to control in presence of 50 uM ATP
T3 sequence (whole entry): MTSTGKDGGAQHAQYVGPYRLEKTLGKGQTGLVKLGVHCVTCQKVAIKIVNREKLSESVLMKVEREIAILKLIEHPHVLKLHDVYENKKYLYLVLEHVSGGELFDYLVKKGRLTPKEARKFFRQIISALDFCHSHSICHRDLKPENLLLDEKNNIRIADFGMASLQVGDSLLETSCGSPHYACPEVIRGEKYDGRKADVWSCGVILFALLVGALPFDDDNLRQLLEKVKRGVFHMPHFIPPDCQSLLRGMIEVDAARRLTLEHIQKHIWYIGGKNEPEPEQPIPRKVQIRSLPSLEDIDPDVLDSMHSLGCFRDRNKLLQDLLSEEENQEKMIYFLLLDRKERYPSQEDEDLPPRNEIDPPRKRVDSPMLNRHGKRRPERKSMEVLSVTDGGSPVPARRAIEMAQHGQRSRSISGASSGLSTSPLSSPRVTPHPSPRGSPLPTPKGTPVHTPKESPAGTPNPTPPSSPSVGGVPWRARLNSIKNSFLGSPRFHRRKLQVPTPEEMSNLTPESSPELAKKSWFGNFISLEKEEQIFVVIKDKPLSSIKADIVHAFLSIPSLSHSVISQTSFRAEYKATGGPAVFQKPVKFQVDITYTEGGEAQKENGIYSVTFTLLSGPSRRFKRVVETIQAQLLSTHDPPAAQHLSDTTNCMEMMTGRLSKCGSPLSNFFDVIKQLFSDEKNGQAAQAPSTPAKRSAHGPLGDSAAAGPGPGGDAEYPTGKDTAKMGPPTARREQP
Outline: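 Single-concentration screen at 0.1 µM across a panel of 76 protein kinases. Each kinase was run at an ATP concentration approximating its ATP Km. Results are % mean residual activity versus control assays without compound (n = 3 ± SD).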

Activity [1] [%] | Activity [2] [%] | Activity [3] [%] | Structure (SMILES)
76 |  |  | CC(C)c1onc(-c2ccc(F)cc2)c1-c1ccncc1
91 |  |  | CC(C)c1noc(-c2ccc(F)cc2)c1-c1ccncc1
 | 88 | 86 | COc1ccc(/C=C/C(=O)Nc2cc(-c3[nH]c(SC)nc3-c3ccc(F)cc3)ccn2)c(OC)c1
 | 97 | 97 | COc1ccc(/C=C/C(=O)Nc2cc(-c3[nH]c([S+](C)[O-])nc3-c3ccc(F)cc3)ccn2)c(OC)c1 (stereo unspecified)

— ChEMBL document CHEMBL1155278, “3,4-Diaryl-isoxazoles and -imidazoles as potent dual inhibitors of p38alpha mitogen activated protein kinase and casein kinase 1delta” (J Med Chem, 2009)
